From ChEMBL document CHEMBL4811251 (Eur J Med Chem, 2021)

Key:
MV4-11 [1] = test: Induction of apoptosis in human MV4-11 cells assessed as late apoptotic cells at 3 uM after 72 hrs by Annexin V FITC/PI staining based flow cytometry analysis (reference value: 3.41%); type: functional
[2] = target: T1, Receptor-type tyrosine-protein kinase FLT3 (Homo sapiens, UniProt P36888); test: Inhibition of human FLT3 using EAIYAAPFAKKK as substrate incubated for 40 mins in presence of [gamma-33ATP] by scintillation counting based radiometry assay
T1 sequence (P36888 whole entry): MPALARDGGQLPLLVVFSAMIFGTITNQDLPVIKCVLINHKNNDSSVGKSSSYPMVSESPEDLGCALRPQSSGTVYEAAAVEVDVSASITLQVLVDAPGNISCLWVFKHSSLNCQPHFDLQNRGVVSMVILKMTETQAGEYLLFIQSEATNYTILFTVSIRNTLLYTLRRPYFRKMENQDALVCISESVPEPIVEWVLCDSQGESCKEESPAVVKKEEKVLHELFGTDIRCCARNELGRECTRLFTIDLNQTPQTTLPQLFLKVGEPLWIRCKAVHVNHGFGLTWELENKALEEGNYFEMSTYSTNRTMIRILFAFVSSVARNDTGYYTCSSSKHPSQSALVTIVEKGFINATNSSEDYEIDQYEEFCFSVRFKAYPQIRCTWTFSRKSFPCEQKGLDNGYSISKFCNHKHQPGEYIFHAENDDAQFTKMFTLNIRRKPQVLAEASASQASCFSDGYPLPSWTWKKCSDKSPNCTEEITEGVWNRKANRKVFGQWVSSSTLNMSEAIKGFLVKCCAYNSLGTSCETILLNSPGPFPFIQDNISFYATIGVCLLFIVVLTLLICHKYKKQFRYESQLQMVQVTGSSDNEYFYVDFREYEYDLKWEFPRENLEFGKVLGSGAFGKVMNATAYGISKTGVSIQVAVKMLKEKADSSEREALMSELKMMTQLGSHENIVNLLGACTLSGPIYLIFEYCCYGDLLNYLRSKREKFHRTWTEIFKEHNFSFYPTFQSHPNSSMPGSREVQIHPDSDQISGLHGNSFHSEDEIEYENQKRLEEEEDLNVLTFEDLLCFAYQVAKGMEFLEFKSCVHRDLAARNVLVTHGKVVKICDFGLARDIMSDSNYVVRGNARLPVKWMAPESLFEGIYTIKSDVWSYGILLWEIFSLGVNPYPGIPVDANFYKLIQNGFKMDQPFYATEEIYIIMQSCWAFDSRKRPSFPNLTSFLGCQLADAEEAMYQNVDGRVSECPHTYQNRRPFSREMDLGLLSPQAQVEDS

[3] = Volume of distribution at steady state in BALB/c mouse at 2 mg/kg, iv measured upto 24 hrs by LC/MS/MS analysis; type: ADME, organism-based; details: in vivo, read-out: Vdss
[4] = AUC in BALB/c mouse at 2 mg/kg, iv measured upto 24 hrs by LC/MS/MS analysis; type: ADME, organism-based; design: route intravenous, dose 2 mg/kg, time <=24; details: in vivo
[5] = target: Protein kinase C theta (Homo sapiens) (UniProt Q04759); test: Inhibition of PKC theta (unknown origin) assessed as residual activity at 1 uM relative to control
Protein kinase C theta (Homo sapiens), sequence (Q04759 whole entry, looked up): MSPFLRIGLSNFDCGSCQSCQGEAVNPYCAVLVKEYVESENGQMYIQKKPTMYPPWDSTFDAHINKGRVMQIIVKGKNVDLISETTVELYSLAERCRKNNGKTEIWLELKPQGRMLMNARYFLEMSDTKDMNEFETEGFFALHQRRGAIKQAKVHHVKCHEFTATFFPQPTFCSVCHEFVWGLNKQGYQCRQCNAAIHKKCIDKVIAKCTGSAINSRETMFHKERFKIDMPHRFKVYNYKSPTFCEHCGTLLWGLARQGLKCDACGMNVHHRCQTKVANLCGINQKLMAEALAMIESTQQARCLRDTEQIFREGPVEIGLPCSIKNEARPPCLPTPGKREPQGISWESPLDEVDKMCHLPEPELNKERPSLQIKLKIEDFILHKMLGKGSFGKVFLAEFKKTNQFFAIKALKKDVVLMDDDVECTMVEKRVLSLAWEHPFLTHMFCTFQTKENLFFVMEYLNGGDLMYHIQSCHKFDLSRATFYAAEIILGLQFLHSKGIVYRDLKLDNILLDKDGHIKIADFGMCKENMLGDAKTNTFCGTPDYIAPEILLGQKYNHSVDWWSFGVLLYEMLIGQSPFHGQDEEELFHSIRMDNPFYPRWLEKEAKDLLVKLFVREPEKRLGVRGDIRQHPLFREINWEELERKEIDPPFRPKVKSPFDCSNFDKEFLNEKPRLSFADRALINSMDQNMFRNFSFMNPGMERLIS

[6] = AUC in Sprague-Dawley rat at 20 mg/kg, po measured upto 24 hrs by LC/MS/MS analysis; type: ADME, organism-based; design: route oral, dose 20 mg/kg, time <=24; details: in vivo
[7] = Cmax in BALB/c mouse at 10 mg/kg, po measured upto 24 hrs by LC/MS/MS analysis; type: ADME, organism-based; design: route oral, dose 10 mg/kg, time <=24; details: in vivo
[8] = Oral bioavailability in BALB/c mouse at 10 mg/kg measured upto 24 hrs by LC/MS/MS analysis; type: ADME, organism-based; details: in vivo
[9] = Cmax in Sprague-Dawley rat at 20 mg/kg, po measured upto 24 hrs by LC/MS/MS analysis; type: ADME, organism-based; design: route oral, dose 20 mg/kg, time <=24; details: in vivo
MV4-11 [10] = test: Induction of cell cylce arrest in human MV4-11 cells assessed as accumulation of cells at G1 phase at 3 uM after 72 hrs by RNase A/propidium iodide staining based flow cytometry (reference value: 64.41%); type: functional
Procedure, shortened: (§1)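 MV4-11 cells were seeded at 8 × 10⁴, held overnight at 37 °C with 5% CO2, then treated 72 h at 3 or 10 µM against a DMSO diluent control. Pellets were fixed in 70% ethanol on ice for 15 min, then stained 1 h at room temperature with PI, 0.1 mg/mL RNase A and 0.05% Triton X-100. Sub-G1, G1, S and G2/M fractions were read by flow cytometry.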

MV4-11 [11] = test: Induction of apoptosis in human MV4-11 cells assessed as necrotic cells at 3 uM after 72 hrs by Annexin V FITC/PI staining based flow cytometry analysis (reference value: 0.23%); type: functional
MV4-11 [12] = test: Induction of apoptosis in human MV4-11 cells assessed as late apoptotic cells at 10 uM after 72 hrs by Annexin V FITC/PI staining based flow cytometry analysis (reference value: 3.41%); type: functional
MV4-11 [13] = test: Induction of cell cylce arrest in human MV4-11 cells assessed as accumulation of cells at G1 phase at 10 uM after 72 hrs by RNase A/propidium iodide staining based flow cytometry (reference value: 64.41%); type: functional; procedure, shortened: as §1
MOLM-13 = test: Antiproliferative activity against human MOLM-13 cells assessed as growth inhibition incubated for 72 hrs by MTT assay; type: functional
[14] = AUC in Sprague-Dawley rat at 5 mg/kg, iv measured upto 24 hrs by LC/MS/MS analysis; type: ADME, organism-based; design: route intravenous, dose 5 mg/kg, time <=24; details: in vivo
[15] = Clearance in BALB/c mouse at 2 mg/kg, iv measured upto 24 hrs by LC/MS/MS analysis; type: ADME, organism-based; details: in vivo
MV4-11 [16] = test: Induction of cell cylce arrest in human MV4-11 cells assessed as accumulation of cells at S phase at 10 uM after 72 hrs by RNase A/propidium iodide staining based flow cytometry (reference value: 18.81%); type: functional; procedure, shortened: as §1
[17] = Cmax in BALB/c mouse at 2 mg/kg, iv measured upto 24 hrs by LC/MS/MS analysis; type: ADME, organism-based; design: route intravenous, dose 2 mg/kg, time <=24; details: in vivo
[18] = Tmax in BALB/c mouse at 2 mg/kg, iv measured upto 24 hrs by LC/MS/MS analysis; type: ADME, organism-based; details: in vivo
MDA-MB-468 = test: Antiproliferative activity against human MDA-MB-468 cells assessed as growth inhibition incubated for 72 hrs by MTT assay; type: functional
[19] = target: Macrophage colony-stimulating factor 1 receptor (Homo sapiens, UniProt P07333); test: Inhibition of human CSF1R at 1 uM using KKKSPGEYVNIEFG as substrate incubated for 40 mins in presence of [gamma-33ATP] by scintillation counting based radiometry assay relative to control
Macrophage colony-stimulating factor 1 receptor, sequence (P07333 whole entry): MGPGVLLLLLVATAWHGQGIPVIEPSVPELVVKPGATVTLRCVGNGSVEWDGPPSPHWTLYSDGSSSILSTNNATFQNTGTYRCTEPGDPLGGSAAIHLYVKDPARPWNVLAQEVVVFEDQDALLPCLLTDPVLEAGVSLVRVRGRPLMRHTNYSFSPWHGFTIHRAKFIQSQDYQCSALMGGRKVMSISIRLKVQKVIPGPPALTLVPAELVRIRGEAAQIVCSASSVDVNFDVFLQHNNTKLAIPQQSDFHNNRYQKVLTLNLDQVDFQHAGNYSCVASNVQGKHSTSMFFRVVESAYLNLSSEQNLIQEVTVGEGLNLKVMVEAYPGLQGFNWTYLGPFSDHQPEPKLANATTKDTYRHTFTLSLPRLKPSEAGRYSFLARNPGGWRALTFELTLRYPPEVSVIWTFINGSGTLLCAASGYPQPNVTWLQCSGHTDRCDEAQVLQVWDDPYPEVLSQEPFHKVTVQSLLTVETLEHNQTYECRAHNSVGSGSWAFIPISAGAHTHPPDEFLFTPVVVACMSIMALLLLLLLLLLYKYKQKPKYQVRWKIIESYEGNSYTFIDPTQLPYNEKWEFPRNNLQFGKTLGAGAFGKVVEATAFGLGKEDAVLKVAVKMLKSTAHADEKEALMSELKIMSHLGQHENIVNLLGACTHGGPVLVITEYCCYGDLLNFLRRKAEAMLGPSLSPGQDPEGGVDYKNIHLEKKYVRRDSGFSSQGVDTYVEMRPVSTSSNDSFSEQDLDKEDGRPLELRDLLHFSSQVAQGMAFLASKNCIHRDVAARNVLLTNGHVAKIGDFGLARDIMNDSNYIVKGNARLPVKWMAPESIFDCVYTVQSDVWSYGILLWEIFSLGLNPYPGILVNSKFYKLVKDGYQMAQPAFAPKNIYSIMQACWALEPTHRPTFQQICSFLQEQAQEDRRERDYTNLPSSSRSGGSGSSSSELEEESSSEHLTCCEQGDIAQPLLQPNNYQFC

[20] = Half life in BALB/c mouse at 10 mg/kg, po measured upto 24 hrs by LC/MS/MS analysis; type: ADME, organism-based; details: in vivo
[21] = target: Glycogen synthase kinase-3 beta (Homo sapiens) (UniProt P49841); test: Inhibition of GSK3beta (unknown origin) assessed as residual activity at 1 uM relative to control
Glycogen synthase kinase-3 beta (Homo sapiens), sequence (P49841 whole entry, looked up): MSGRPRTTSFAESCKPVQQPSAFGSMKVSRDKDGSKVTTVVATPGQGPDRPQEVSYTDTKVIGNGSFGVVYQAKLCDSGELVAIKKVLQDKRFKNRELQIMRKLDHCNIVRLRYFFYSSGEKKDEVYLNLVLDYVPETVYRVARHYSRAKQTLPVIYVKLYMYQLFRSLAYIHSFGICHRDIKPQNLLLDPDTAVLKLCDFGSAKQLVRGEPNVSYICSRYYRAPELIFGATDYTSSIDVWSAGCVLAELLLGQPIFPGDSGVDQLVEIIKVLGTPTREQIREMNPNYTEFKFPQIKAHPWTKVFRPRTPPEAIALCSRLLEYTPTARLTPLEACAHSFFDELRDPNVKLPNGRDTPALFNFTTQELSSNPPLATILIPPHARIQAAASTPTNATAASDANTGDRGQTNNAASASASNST

MV4-11 [22] = test: Induction of apoptosis in human MV4-11 cells assessed as early apoptotic cells at 10 uM after 72 hrs by Annexin V FITC/PI staining based flow cytometry analysis (reference value: 2.73%); type: functional
U-937 = test: Antiproliferative activity against human U937 cells assessed as growth inhibition incubated for 72 hrs by MTT assay; type: functional

SMILES: Nc1ncc(-c2cc3ccccc3o2)c(N2CCC3(CCNC3=O)CC2)c1Cl
- Activity (MV4-11 [1]): 8.24%
- Ki [2]: 242 nM
- Vd [3]: 1.24 L/kg
- AUC at 24 h [4]: 1.55 µM·h
- Activity [5]: 61%
- AUC at 24 h [6]: 25.1 µM·h
- Cmax [7]: 2230 nM
- bioavailability [8]: 33%
- Cmax [9]: 3.2 µM
- Activity (MV4-11 [10]): 75.73%
- Activity (MV4-11 [11]): 0.42%
- Activity (MV4-11 [12]): 14.01%
- Activity (MV4-11 [13]): 90.92%
- GI50 (MOLM-13): 5.11 µM
- AUC at 24 h [14]: 8.92 µM·h
- clearance [15]: 54.2 mL/min/kg
- Activity (MV4-11 [16]): 1.8%
- Cmax [17]: 4.16 µM
- Tmax [18]: 3 min
- GI50 (MDA-MB-468): 650 nM
- inhibition [19]: > 50%
- half-life [20]: 206 min
- Activity [21]: 61%
- Activity (MV4-11 [22]): 1.96%
- GI50 (U-937): 4.88 µM
